The source made the active and inactive calls. The rule behind the calls is not given here.
Experiments:
[1] = species: Sus scrofa; assay: Inhibition of porcine brain alpha/beta tubulin polymerization at 5 uM measured every 20 sec by microplate reader analysis
[2] = Growth inhibition of human MCF7/Topo cells after 24 hrs by MTT assay; type: functional, cell-based
Summary of the method: (§1)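 Cells seeded at 5000/well (Ea.hy926 10,000/well) and exposed for 24 h to dilution series of 100 µM–5 pM, with DMSO as solvent control. MTT (0.5 mg/mL final) for 2 h. Formazan dissolved in SDS/acetic acid/DMSO and read at 570 nm against a 630 nm background. Viability taken relative to DMSO controls; IC50 from dose–response curves, mean of four independent experiments.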

[3] = Growth inhibition of human 518A2 cells after 72 hrs by MTT assay; type: functional, cell-based; conditions: 518A2, 72 h
Summary of the method: (§2)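 5000 cells/well exposed for 72 h to dilution series of 100 µM–5 pM, with DMSO as solvent control. MTT 0.5 mg/mL final for 2 h, absorbance at 570/630 nm. Percentage viable cells taken versus DMSO controls; IC50 from dose–response curves, mean of four independent experiments.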

[4] = Growth inhibition of human 518A2 cells after 24 hrs by MTT assay; type: functional, cell-based; conditions: 518A2, 24 h; summary of the method: as §1
[5] = tested on: HT-29; assay: Growth inhibition of combretastatin A-4 resistant human HT-29 cells after 72 hrs by MTT assay; type: functional, cell-based; conditions: HT-29, 72 h; summary of the method: as §2
[6] = Growth inhibition of human EAhy926 cells after 24 hrs by MTT assay; type: cell-based; conditions: EA.hy 926, 24 h; summary of the method: as §1
[7] = Growth inhibition of human KB-V1/Vbl cells after 24 hrs by MTT assay; type: functional; summary of the method: as §1
[8] = Growth inhibition of primary chicken fibroblasts after 48 hrs by MTT assay; type: cell-based; conditions: Gallus gallus, Fibroblast
Summary of the method: (§3)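 Chicken heart fibroblasts explanted from 10-day-old embryos, seeded at 10,000/well; cardiomyocytes seeded at 20,000/well. Dilution series given for 48 h, DMSO as control. MTT 0.5 mg/mL for 2 h, absorbance at 570/630 nm. Viability versus DMSO controls; IC50 from dose–response curves, mean of three independent experiments.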

[9] = Growth inhibition of chicken cardiomyocytes after 48 hrs by MTT assay; conditions: Gallus gallus, Cardiomyocyte; summary of the method: as §3
[10] = Cell cycle arrest in human HCT116 cells expressing wild type p53 assessed as accumulation at subG1 phase at 100 nM after 24 hrs by propidium iodide staining-based flow cytometry (reference value: 7.1%); type: functional; conditions: HCT-116
[11] = Cell cycle arrest in human HCT116 cells expressing wild type p53 assessed as accumulation at subG1 phase at 50 nM after 24 hrs by propidium iodide staining-based flow cytometry (reference value: 7.1%); type: functional; conditions: HCT-116
[12] = Cell cycle arrest in human HCT116 cells expressing wild type p53 assessed as accumulation at S phase at 100 nM after 24 hrs by propidium iodide staining-based flow cytometry (reference value: 15.3%); type: functional; conditions: HCT-116
[13] = Cell cycle arrest in human HCT116 cells expressing wild type p53 assessed as accumulation at S phase at 50 nM after 24 hrs by propidium iodide staining-based flow cytometry (reference value: 15.3%); type: functional; conditions: HCT-116
[14] = Cell cycle arrest in human HCT116 cells expressing wild type p53 assessed as accumulation at G2/M phase at 100 nM after 24 hrs by propidium iodide staining-based flow cytometry (reference value: 21%); type: functional; conditions: HCT-116
[15] = Cell cycle arrest in human HCT116 cells expressing wild type p53 assessed as accumulation at G2/M phase at 50 nM after 24 hrs by propidium iodide staining-based flow cytometry (reference value: 21%); type: functional; conditions: HCT-116
[16] = Cell cycle arrest in human MCF7/Topo cells assessed as accumulation at subG1 phase at 100 nM after 24 hrs by propidium iodide staining-based flow cytometry (reference value: 4.6%); type: functional
[17] = Cell cycle arrest in human MCF7/Topo cells assessed as accumulation at G1 phase at 100 nM after 24 hrs by propidium iodide staining-based flow cytometry (reference value: 47.8%); type: functional
[18] = Cell cycle arrest in human MCF7/Topo cells assessed as accumulation at S phase at 100 nM after 24 hrs by propidium iodide staining-based flow cytometry (reference value: 16%); type: functional
[19] = Cell cycle arrest in human MCF7/Topo cells assessed as accumulation at G2/M phase at 100 nM after 24 hrs by propidium iodide staining-based flow cytometry (reference value: 31.6%); type: functional
[20] = Cell cycle arrest in human HCT116 cells expressing wild type p53 assessed as apoptotic index ratio at 100 nM after 24 hrs by propidium iodide staining-based flow cytometry relative to control; type: functional; conditions: HCT-116
[21] = Cell cycle arrest in human HCT116 cells expressing wild type p53 assessed as apoptotic index ratio at 50 nM after 24 hrs by propidium iodide staining-based flow cytometry relative to control; type: functional; conditions: HCT-116
[22] = Cell cycle arrest in human HCT116 cells expressing wild type p53 assessed as G2/M index ratio at 100 nM after 24 hrs by propidium iodide staining-based flow cytometry relative to control; type: functional; conditions: HCT-116
[23] = Cell cycle arrest in human HCT116 cells expressing wild type p53 assessed as G2/M index ratio at 50 nM after 24 hrs by propidium iodide staining-based flow cytometry relative to control; type: functional; conditions: HCT-116
[24] = Cell cycle arrest in human MCF7/Topo cells assessed as apoptotic index ratio at 100 nM after 24 hrs by propidium iodide staining-based flow cytometry relative to control; type: functional
[25] = Cell cycle arrest in human MCF7/Topo cells assessed as G2/M index ratio at 100 nM after 24 hrs by propidium iodide staining-based flow cytometry relative to control; type: functional
[26] = tested on: EA.hy 926; assay: Antivascular activity in human EAhy926 cells assessed as induction of retraction of cells to nodes at 250 nM after 16 hrs by light microscopic analysis; type: functional, cell-based
Summary of the method: (§4)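 Ea.hy926 cells (100,000/well) were seeded on Matrigel-coated coverslips and allowed 12 h to form vessel-like networks. Test agent (CA-4 100 nM; indoles 250 nM) or DMSO was then added for 16 h, and networks were documented by light microscopy. Viability was checked by 2 h MTT (0.5 mg/mL) relative to DMSO controls.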

[27] = tested on: EA.hy 926; assay: Antivascular activity in human EAhy926 cells assessed as change in cell morphology from stretched to rounded form at 250 nM after 16 hrs by light microscopic analysis; type: functional, cell-based; summary of the method: as §4
[28] = tested on: EA.hy 926; assay: Antivascular activity in human EAhy926 cells assessed as disruption of preformed blood vessel lke network at 250 nM after 16 hrs by matrigel based tube formation assay; type: functional, cell-based; summary of the method: as §4
[29] = Cytotoxicity against human EAhy926 cells assessed as cell viability at 250 nM after 16 hrs by MTT assay relative to control; type: cell-based, EA.hy 926; conditions: read-out: Activity
Summary of the method: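 Ea.hy926 cells (100,000/well) placed on Matrigel-coated coverslips and left 12 h to form networks, then given 250 nM for 16 h. Viability measured by 2 h incubation with 0.5 mg/mL MTT and formazan absorbance, calculated relative to DMSO controls.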

[30] = tested on: Chorioallantoic membrane; assay: Antivascular activity in fertilized white leghorn egg chorioallantoic membrane assessed as disruption of preformed blood vessel at 2.5 to 5 nmol after 24 to 48 hrs by stereomicroscopic analysis; type: functional, tissue-based; conditions: Gallus gallus

Structure (SMILES)	inhibition [1]	IC50 [2] [nM]	IC50 [3] [nM]	IC50 [4] [nM]	IC50 [5] [nM]	IC50 [6] [nM]	IC50 [7] [nM]	IC50 [8] [nM]	IC50 [9] [nM]	Activity [10] [%]	Activity [11] [%]	Activity [12] [%]	Activity [13] [%]	Activity [14] [%]	Activity [15] [%]	Activity [16] [%]	Activity [17] [%]	Activity [18] [%]	Activity [19] [%]	Ratio [20]	other results
COc1cc(-c2ncn(C)c2-c2ccc3c(c2)c(Cl)cn3C)cc(Br)c1OC.Cl	inactive	18.8	28.2	51.9	23.4	29.9	25.4	23000	3970	25.9	16.2	5.4	12.7	59.7	17.2	24.6	14.4	8.6	52.4	19.7	Ratio [21]: 10.2; Ratio [22]: 17.9; Ratio [23]: 0.9; Ratio [24]: 21.1; Ratio [25]: 5.5; Activity [26]: Active; Activity [27]: Active; Activity [28]: Active; viability at 16 h, 0.25 µM [29]: > 90%; Activity [30]: inactive
COc1cc(-c2ncn(C)c2-c2ccc3c(c2)c(Cl)cn3C)cc(OC)c1OC	Active	20.2	18.2	65.4	15.6	24.6	26	11600	1870	32.4	30.6	7.8	11.1	50.5	14.6	30.7	16.5	9.9	42.9	26.1	Ratio [21]: 24.4; Ratio [22]: 14.8; Ratio [23]: 0.9; Ratio [24]: 27.2; Ratio [25]: 3.9; Activity [26]: Active; Activity [27]: Active; Activity [28]: Active; viability at 16 h, 0.25 µM [29]: > 90%; Activity [30]: inactive

— ChEMBL document CHEMBL3822382 (Eur J Med Chem, 2016)
